Published values collected from several papers.
Each line is one published result; the experiments were not run side by side.
Target: Vascular endothelial growth factor receptor 2 (KDR, Homo sapiens, UniProt P35968)

The remaining binding of `N#Cc1ccc(NC(=O)Nc2ccccc2)cc1` is reported as 96% (cell-free assay, competition with immobilised ligand; 25 µM).
For `CCCCC(=O)Nc1ccc(-c2ccc3ncn(CCC)c(=O)c3c2)cn1`, the remaining binding was 95% (binding, competition with immobilised ligand; 0.5 µM).
For `CC#CC(=O)N1CCC[C@H]1c1nc(-c2ccc(C(=O)Nc3ccccn3)cc2)c2c(N)nccn12`, the inhibition was 0% (enzyme activity, inhibitor; 1 µM).
`C[C@@H]1O[C@@H](O[C@H]2[C@H](Oc3cc(O)c4c(=O)cc(-c5ccc(O)cc5)oc4c3)O[C@H](CO)[C@@H](O)[C@@H]2O)[C@H](O)[C@H](O)[C@H]1O` has an inhibition of 8.3% (enzyme activity, inhibitor, TR-FRET; 40 µM).
With `Cc1ccc(NC(=O)c2ccnc(C(F)(F)F)c2)cc1-c1cc(OCCO)nc(N2CCOCC2)c1` the remaining binding was 85% (binding, competition with immobilised ligand; 1 µM).
`C#Cc1cnc(Nc2ccnc(CO)c2)nc1Nc1ccccc1S(C)(=O)=NC#N` (stereo not shown) has a remaining signal of 41% (cell-free assay; 1 µM).
The remaining binding of `COc1ccc2oc(-c3ccc4nc(N)oc4c3)c/c(=N\c3ccccc3NC(=O)CCN)c2c1` is reported as 103% (binding; 1 µM).
`COc1ccc2[nH]c3c4[nH]c5ccc(OC)cc5c4c4c(c3c2c1)C(=O)NC4=O` gave a remaining binding of 59% (binding, competition with immobilised ligand; 1 µM).
For `O=C(O)[C@H]1O[C@@H](Oc2cc(O)c3c(=O)cc(-c4ccc(O)c(O)c4)oc3c2)[C@H](O)[C@@H](O)[C@@H]1O`, the inhibition was 83.9% (enzyme activity, inhibitor, TR-FRET; 40 µM).
`CO[C@@H]1[C@H](N(C)C(=O)c2ccccc2)C[C@H]2O[C@]1(C)n1c3ccccc3c3c4c(c5c6ccccc6n2c5c31)C(=O)NC4` has an inhibition of 67% (enzyme activity, inhibitor; 1 µM).
